What was measured:
[1] = system: Myzus persicae; test: Antifeedant effect against Myzus persicae assessed as inhibition index at 100 ug/cm2 relative to control; format: functional; design: scale not given: the % may be the effect or the level left
Procedure, shortened: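 Choice settling test on apterous adult M. persicae: 20 boxes of 10 aphids per treatment. Settling inhibition %SI = [1 − (%aphids on treated/%aphids on control surface)] × 100.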

[2] = system: Salmonella typhimurium; test: Mutagenic activity in Salmonella Typhimurium TA100 assessed as number of revertants at 100 ug/plate in presence of Wistar rat S9 liver homogenate; format: toxicity, organism-based, Liver S9 fraction; settings: salmonella enterica subsp. enterica serovar typhimurium
Procedure, shortened: (§1)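 Salmonella/microsome plate test, with or without S9 from livers of male Wistar rats (~200 g). Strain markers and spontaneous revertant counts were routinely verified. Revertants are reported as mean ± standard error of triplicate plates. Strain-specific positive controls were used, with 2-aminoanthracene for all strains when S9 was present.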

[3] = system: Spodoptera littoralis; test: Antifeedant effect against Spodoptera littoralis L6 larvae assessed as relative consumption rate at 10 ug, po after 72 hrs; format: functional
Procedure, shortened: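 Preweighed, newly emerged S. littoralis L6 larvae (20 per experiment) were orally cannulated with 10 µg in 2 µL DMSO; controls got solvent alone. Relative consumption and growth rates were calculated at 72 h on a dry-weight basis. Log-transformed weights were analysed by ANOVA with LSD tests.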

[4] = system: Leptinotarsa decemlineata; test: Insecticidal activity against Leptinotarsa decemlineata assessed as mortality at 5 ug by hemolymph injection after 72 hrs; format: functional
Procedure, shortened: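 Adult L. decemlineata (20 beetles) were injected with 5 µg in DMSO through the metepimeron suture of the thorax. Beetles were kept on potato leaves. Symptoms and mortality were recorded up to 3 days, analysed by contingency tables and Abbott-corrected.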

[5] = system: Salmonella typhimurium; test: Mutagenic activity in Salmonella Typhimurium TA98 assessed as number of revertants at 0.1 ug/plate in absence of Wistar rat S9 liver homogenate; format: toxicity, organism-based; settings: salmonella enterica subsp. enterica serovar typhimurium; procedure, shortened: as §1
[6] = system: Salmonella typhimurium; test: Mutagenic activity in Salmonella Typhimurium TA98 assessed as number of revertants at 1 ug/plate in absence of Wistar rat S9 liver homogenate; format: toxicity, organism-based; settings: salmonella enterica subsp. enterica serovar typhimurium; procedure, shortened: as §1
[7] = system: Salmonella typhimurium; test: Mutagenic activity in Salmonella Typhimurium TA98 assessed as number of revertants at 10 ug/plate in absence of Wistar rat S9 liver homogenate; format: toxicity, organism-based; settings: salmonella enterica subsp. enterica serovar typhimurium; procedure, shortened: as §1
[8] = system: Salmonella typhimurium; test: Mutagenic activity in Salmonella Typhimurium TA98 assessed as number of revertants at 20 ug/plate in absence of Wistar rat S9 liver homogenate; format: toxicity, organism-based; settings: salmonella enterica subsp. enterica serovar typhimurium
Procedure, shortened: (§2)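 Salmonella/microsome plate test (Ames) in strain TA98, with genetic markers and spontaneous revertant counts verified routinely. Run with and without S9 mix, the S9 being liver postmitochondrial supernatant from male Wistar rats of about 200 g. Doses ran from 0.01 to 100 µg/plate. Revertants are the mean of triplicate plates with standard error. Positive controls were 0.5 µg 4-nitroquinoline-N-oxide without S9 and 15 µg 2-aminoanthracene with S9.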

[9] = system: Salmonella typhimurium; test: Mutagenic activity in Salmonella Typhimurium TA98 assessed as number of revertants at 50 ug/plate in absence of Wistar rat S9 liver homogenate; format: toxicity, organism-based; settings: salmonella enterica subsp. enterica serovar typhimurium; procedure, shortened: as §2
[10] = system: Salmonella typhimurium; test: Mutagenic activity in Salmonella Typhimurium TA98 assessed as number of revertants at 100 ug/plate in absence of Wistar rat S9 liver homogenate; format: toxicity, organism-based; settings: salmonella enterica subsp. enterica serovar typhimurium; procedure, shortened: as §2
[11] = system: Salmonella typhimurium; test: Mutagenic activity in Salmonella Typhimurium TA98 assessed as number of revertants at 0.01 ug/plate in presence of Wistar rat S9 liver homogenate; format: toxicity, organism-based, Liver S9 fraction; settings: salmonella enterica subsp. enterica serovar typhimurium; procedure, shortened: as §1
[12] = system: Salmonella typhimurium; test: Mutagenic activity in Salmonella Typhimurium TA98 assessed as number of revertants at 0.1 ug/plate in presence of Wistar rat S9 liver homogenate; format: toxicity, organism-based, Liver S9 fraction; settings: salmonella enterica subsp. enterica serovar typhimurium; procedure, shortened: as §1
[13] = system: Salmonella typhimurium; test: Mutagenic activity in Salmonella Typhimurium TA98 assessed as number of revertants at 1 ug/plate in presence of Wistar rat S9 liver homogenate; format: toxicity, organism-based, Liver S9 fraction; settings: salmonella enterica subsp. enterica serovar typhimurium; procedure, shortened: as §1
[14] = system: Salmonella typhimurium; test: Mutagenic activity in Salmonella Typhimurium TA98 assessed as number of revertants at 50 ug/plate in presence of Wistar rat S9 liver homogenate; format: toxicity, organism-based, Liver S9 fraction; settings: salmonella enterica subsp. enterica serovar typhimurium; procedure, shortened: as §2
[15] = system: Salmonella typhimurium; test: Mutagenic activity in Salmonella Typhimurium TA98 assessed as number of revertants at 100 ug/plate in presence of Wistar rat S9 liver homogenate; format: toxicity, organism-based, Liver S9 fraction; settings: salmonella enterica subsp. enterica serovar typhimurium; procedure, shortened: as §2
[16] = system: Salmonella typhimurium; test: Mutagenic activity in Salmonella Typhimurium TA100 assessed as number of revertants at 0.01 ug/plate in absence of Wistar rat S9 liver homogenate; format: toxicity, organism-based; settings: salmonella enterica subsp. enterica serovar typhimurium; procedure, shortened: as §1
[17] = system: Salmonella typhimurium; test: Mutagenic activity in Salmonella Typhimurium TA100 assessed as number of revertants at 0.1 ug/plate in absence of Wistar rat S9 liver homogenate; format: toxicity, organism-based; settings: salmonella enterica subsp. enterica serovar typhimurium; procedure, shortened: as §1
[18] = system: Salmonella typhimurium; test: Mutagenic activity in Salmonella Typhimurium TA100 assessed as number of revertants at 1 ug/plate in absence of Wistar rat S9 liver homogenate; format: toxicity, organism-based; settings: salmonella enterica subsp. enterica serovar typhimurium; procedure, shortened: as §1
[19] = system: Salmonella typhimurium; test: Mutagenic activity in Salmonella Typhimurium TA100 assessed as number of revertants at 20 ug/plate in absence of Wistar rat S9 liver homogenate; format: toxicity, organism-based; settings: salmonella enterica subsp. enterica serovar typhimurium; procedure, shortened: as §1
[20] = system: Salmonella typhimurium; test: Mutagenic activity in Salmonella Typhimurium TA100 assessed as number of revertants at 100 ug/plate in absence of Wistar rat S9 liver homogenate; format: toxicity, organism-based; settings: salmonella enterica subsp. enterica serovar typhimurium; procedure, shortened: as §1
[21] = system: Salmonella typhimurium; test: Mutagenic activity in Salmonella Typhimurium TA100 assessed as number of revertants at 0.01 ug/plate in presence of Wistar rat S9 liver homogenate; format: toxicity, organism-based, Liver S9 fraction; settings: salmonella enterica subsp. enterica serovar typhimurium; procedure, shortened: as §1
[22] = system: Salmonella typhimurium; test: Mutagenic activity in Salmonella Typhimurium TA100 assessed as number of revertants at 0.1 ug/plate in presence of Wistar rat S9 liver homogenate; format: toxicity, organism-based, Liver S9 fraction; settings: salmonella enterica subsp. enterica serovar typhimurium; procedure, shortened: as §1
[23] = system: Salmonella typhimurium; test: Mutagenic activity in Salmonella Typhimurium TA100 assessed as number of revertants at 1 ug/plate in presence of Wistar rat S9 liver homogenate; format: toxicity, organism-based, Liver S9 fraction; settings: salmonella enterica subsp. enterica serovar typhimurium; procedure, shortened: as §1
[24] = system: Salmonella typhimurium; test: Mutagenic activity in Salmonella Typhimurium TA100 assessed as number of revertants at 20 ug/plate in presence of Wistar rat S9 liver homogenate; format: toxicity, organism-based, Liver S9 fraction; settings: salmonella enterica subsp. enterica serovar typhimurium; procedure, shortened: as §1
[25] = system: Salmonella typhimurium; test: Mutagenic activity in Salmonella Typhimurium TA100 assessed as number of revertants at 50 ug/plate in presence of Wistar rat S9 liver homogenate; format: toxicity, organism-based, Liver S9 fraction; settings: salmonella enterica subsp. enterica serovar typhimurium; procedure, shortened: as §1
[26] = system: Salmonella typhimurium; test: Mutagenic activity in Salmonella Typhimurium TA102 assessed as number of revertants at 0.01 ug/plate in absence of Wistar rat S9 liver homogenate; format: toxicity, organism-based; settings: salmonella enterica subsp. enterica serovar typhimurium; procedure, shortened: as §1
[27] = system: Salmonella typhimurium; test: Mutagenic activity in Salmonella Typhimurium TA102 assessed as number of revertants at 0.1 ug/plate in absence of Wistar rat S9 liver homogenate; format: toxicity, organism-based; settings: salmonella enterica subsp. enterica serovar typhimurium; procedure, shortened: as §1
[28] = system: Salmonella typhimurium; test: Mutagenic activity in Salmonella Typhimurium TA102 assessed as number of revertants at 10 ug/plate in absence of Wistar rat S9 liver homogenate; format: toxicity, organism-based; settings: salmonella enterica subsp. enterica serovar typhimurium; procedure, shortened: as §1
[29] = system: Salmonella typhimurium; test: Mutagenic activity in Salmonella Typhimurium TA102 assessed as number of revertants at 20 ug/plate in absence of Wistar rat S9 liver homogenate; format: toxicity, organism-based; settings: salmonella enterica subsp. enterica serovar typhimurium; procedure, shortened: as §1
[30] = system: Salmonella typhimurium; test: Mutagenic activity in Salmonella Typhimurium TA102 assessed as number of revertants at 0.01 ug/plate in presence of Wistar rat S9 liver homogenate; format: toxicity, organism-based, Liver S9 fraction; settings: salmonella enterica subsp. enterica serovar typhimurium; procedure, shortened: as §1
[31] = system: Salmonella typhimurium; test: Mutagenic activity in Salmonella Typhimurium TA102 assessed as number of revertants at 1 ug/plate in presence of Wistar rat S9 liver homogenate; format: toxicity, organism-based, Liver S9 fraction; settings: salmonella enterica subsp. enterica serovar typhimurium; procedure, shortened: as §1
[32] = system: Salmonella typhimurium; test: Mutagenic activity in Salmonella Typhimurium TA102 assessed as number of revertants at 10 ug/plate in presence of Wistar rat S9 liver homogenate; format: toxicity, organism-based, Liver S9 fraction; settings: salmonella enterica subsp. enterica serovar typhimurium; procedure, shortened: as §1
[33] = system: Salmonella typhimurium; test: Mutagenic activity in Salmonella Typhimurium TA102 assessed as number of revertants at 50 ug/plate in presence of Wistar rat S9 liver homogenate; format: toxicity, organism-based, Liver S9 fraction; settings: salmonella enterica subsp. enterica serovar typhimurium; procedure, shortened: as §1
[34] = system: Salmonella typhimurium; test: Mutagenic activity in Salmonella Typhimurium TA98 assessed as number of revertants at 0.01 ug/plate in absence of Wistar rat S9 liver homogenate; format: toxicity, organism-based; settings: salmonella enterica subsp. enterica serovar typhimurium; procedure, shortened: as §1

Row | SMILES | Activity [1] | Activity [2] | Activity [3] | Activity [4] | Activity [5] | Activity [6] | Activity [7] | Activity [8] | Activity [9] | Activity [10] | Activity [11] | Activity [12] | Activity [13] | Activity [14] | Activity [15] | Activity [16] | Activity [17] | Activity [18] | Activity [19] | Activity [20] | further results
1 | CCCCCCCCCCCC[C@@H](O)[C@H]1CC[C@H]([C@H](O)CCCC[C@H](O)CCCCC[C@@H](O)CC2=CC(C)OC2=O)O1 (stereo partly drawn) [ANNONACIN] | <40% | 88 | 20.53 mg | 29.68% | 30 | 32 | 34 | 36 | 21 | 14 | 36 | 21 | 27 | 25 | 28 | 150 | 142 | 125 | 96 | 68 | Activity [21]: 135; Activity [22]: 139; Activity [23]: 140; Activity [24]: 139; Activity [25]: 99; Activity [26]: 328; Activity [27]: 296; Activity [28]: 221; Activity [29]: 204; Activity [30]: 443; Activity [31]: 429; Activity [32]: 430; Activity [33]: 430; Activity [34]: 33
2 | CCCCCC[C@H](O)CCC[C@H](O)[C@H]1CC[C@H]([C@H]2CC[C@H]([C@H](O)CCCCCCCCCCCCC3=C[C@H](C)OC3=O)O2)O1 [SQUAMOCIN] | <40% | 102 | 20.35 mg | 92.18% | 25 | 26 | 18 | 13 | 10 | 6 | 36 | 39 | 39 | 36 | 31 | 154 | 140 | 114 | 68 | 21 | Activity [21]: 147; Activity [22]: 137; Activity [23]: 138; Activity [24]: 135; Activity [25]: 118; Activity [26]: 259; Activity [27]: 243; Activity [28]: 108; Activity [29]: 98; Activity [30]: 414; Activity [31]: 422; Activity [32]: 419; Activity [33]: 99; Activity [34]: 27

Reference: ChEMBL document CHEMBL1142626, “Insecticidal and mutagenic evaluation of two annonaceous acetogenins” (J Nat Prod, 2000)
